Source: PubChem (The Scripps Research Institute Molecular Screening Center)
MsrA act: activators of bovine methionine sulfoxide reductase A; AID 602163; 0.3% of 360,000 active; activation, % at 10.6 µM; purified bovine MsrA, absorbance read-out; in the data active = activation above about 7.5%;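 note: 0% = vehicle and 100% = reference activator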
ARFGAP1 inh: inhibits rat ARF GTPase activating protein 1; Arfgap1-stimulated ARF1 GTP hydrolysis, GDP FP detection; Q62848; inhibition, % at 16.5 µM; 0.26% of 360,000 active; AID 651572;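 active = inhibition above a per-plate limit, mean inhibition of low control wells plus 3 SD, cut at about 25% in these data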;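 note: 0% = DMSO wells with enzyme and 100% = wells lacking Arfgap1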
Target sequence (Q62848 1-136 limits assumed): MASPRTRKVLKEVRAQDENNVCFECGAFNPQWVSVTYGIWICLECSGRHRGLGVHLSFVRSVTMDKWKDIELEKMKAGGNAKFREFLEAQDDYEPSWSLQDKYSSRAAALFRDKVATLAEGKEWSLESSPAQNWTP
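Material: rat Arfgap1 catalytic domain, aa 1-136; also added: human ARF1(Δ1-17)-GTP substrate; compound dosing: one concentration, 16.5 µM, DMSO 1.26%; incubation: GTP hydrolysis reaction 2 h at 25 °C; measured by: Tracer-displacement fluorescence polarization with EDTA stop, 620/688 nm; evaluation: % inhibition from polarization; repeats: one replicate per compound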
MsrA inhibitor: bovine MsrA inhibition; purified bovine MsrA, absorbance read-out; inhibition, % at 15.5 µM; 0.75% of 360,000 active; AID 651718;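 note: 0% = vehicle wells with enzyme and 100% = reference inhibitor wells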
ASAP1 GAP inh: inhibitors of human ASAP1 ArfGAP activity; inhibition, % at 16.5 µM; ASAP1-stimulated ARF1 GTP hydrolysis, GDP FP detection; 0.19% of 360,000 active; AID 624377; Q9ULH1; in the data active = inhibition above about 25%;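 note: 0% = vehicle with enzyme and substrate and 100% = no enzyme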
Target sequence (Q9ULH1 325-724 limits assumed): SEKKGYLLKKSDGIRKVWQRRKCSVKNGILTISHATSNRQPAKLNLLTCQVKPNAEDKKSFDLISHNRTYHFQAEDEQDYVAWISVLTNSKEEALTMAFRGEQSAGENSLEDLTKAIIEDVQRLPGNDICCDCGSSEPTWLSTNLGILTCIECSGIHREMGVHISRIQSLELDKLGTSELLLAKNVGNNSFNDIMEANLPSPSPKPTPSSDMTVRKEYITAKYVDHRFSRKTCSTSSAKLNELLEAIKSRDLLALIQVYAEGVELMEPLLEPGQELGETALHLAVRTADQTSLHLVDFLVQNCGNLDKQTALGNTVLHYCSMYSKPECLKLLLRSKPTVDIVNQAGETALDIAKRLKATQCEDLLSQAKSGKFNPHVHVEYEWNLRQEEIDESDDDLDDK
MsrA conf: confirmation of bovine MsrA inhibitors | 41% of 2,300 active | inhibition, % at 15.5 µM | purified bovine MsrA, absorbance read-out | shares compounds with MsrA inhibitor;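 note: coupled to thioredoxin reductase with NADPH and selenocystamine and DMSO as substrate; 0% = vehicle only and 100% = full effect of reference inhibitor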
Numbers without * were called inactive; . = no result given. Hits are enriched below; roughly 1.4% of the tested compounds scored in any of these assays. Cut-off read from the data, not from the text of the source, unless noted: active = inhibition above about 4.5%; inactive = the rest.

SMILES	MsrA act	ARFGAP1 inh	MsrA inhibitor	ASAP1 GAP inh	MsrA conf
COc1cc2oc(-c3ccc(O)cc3)cc(=O)c2c(OC)c1O	-5	17	7.1*	20	3
O=C(N/N=C/c1ccc([N+](=O)[O-])o1)c1cc(-c2ccncc2)nc2ccccc12	-10	12	6.1*	13	2
COc1ccc2cc(-c3[nH]ncc3CN3CCCC3c3nonc3C)ccc2c1 (configuration not stated)	-6	12	33*	-5	26*
N#Cc1ccc(-c2nc3ccc(Br)cn3c2Cc2ccccc2)cc1	-1	5	0	-1	.
COc1cccc(/C=N/NC(=O)c2cc3c(OC)c(OC)ccc3[nH]2)c1OC	-6	17	6.3*	-7	4.6*
COc1ccc(Br)cc1CN(C)CC(O)COc1ccc(Br)cc1 (configuration not stated)	-1	10	-1	-3	.
O=[N+]([O-])c1cccc(N/N=C/c2cc([N+](=O)[O-])ccc2O)c1	-15	10	2	-8	.
Cc1ccc(-n2c(=S)sc3c(=O)n(-c4ccc(F)cc4)c(SCC(=O)O)nc32)cc1C	-6	-16	5.3*	7	2
O=C(Nc1ccccc1)/C(=C/c1ccccc1)NC(=O)c1ccco1	-5	5	-1	-6	.
Cn1ccnc1SCC(=O)Nc1ccc(F)c([N+](=O)[O-])c1	-3	3	0	4	.
COc1cc(/C=N/N=C2/SCC(=O)N2c2ccc(O)cc2)ccc1O	-6	-3	5.6*	9	4.6*
CCOc1cc(OCC)cc(C(=O)N2CCC[C@@H]2C(=O)N2CCC[C@H]2C(=O)NCc2ccncc2)c1	-3	-1	-1	7	.
CCOC(=O)c1c(C)nc(C)c2c(=O)oc3ccccc3c12	-3	-5	1	3	.
Clc1cncc(Cl)c1N/N=C/c1ccncc1	-5	-6	4.9*	-2	4
O=Cc1cn(-c2ccccc2)nc1-c1cccnc1	-8	8	11*	-7	4
CC(C)NC(=O)Nc1ccc2c(c1)C(=O)N([C@@H](C)CO)C[C@H](C)[C@H](CN(C)S(=O)(=O)c1ccccc1)OCCCC[C@H](C)O2	-1	-4	-1	8	.
CCN1CCN(c2ccc(S(=O)(=O)N3CCCCC3)cc2NC(=O)/C=C/c2ccc(OC(F)F)cc2)CC1	-7	11	0	5	.
CCN1CCN(c2ccc(NC(=O)c3ccc4c(c3)[nH]c(=O)n4Cc3ccc(OC)cc3)cc2)CC1	-2	3	-1	8	.
O=C(Cn1cnc2ccccc2c1=O)Nc1ccc2c(c1)OCCO2	4	5	-1	10	.
CCOC(=O)c1ccc(OCC(=O)c2ccc(O)cc2O)cc1	-3	11	4	5	.
CCN1CCCC1CNC(=O)Cn1nc(C)n2c(cc3cc(F)ccc32)c1=O (configuration not stated)	-8	9	25*	12	0
O=C(O)c1ccc(Cl)cc1NC(=O)C1CCN(S(=O)(=O)c2cccs2)CC1	-3	7	-1	5	.
CN(C)/C=N/c1nc2ncc(-c3ccc(Cl)cc3)c(/N=C/N(C)C)n2n1	-8	0	5.2*	4	3
O=C(N/N=C/c1ccc(Br)o1)/C(=C/c1ccc([N+](=O)[O-])cc1)NC(=O)c1ccccc1	-3	6	5.3*	-15	3
Nc1nnnn1/N=C/c1ccc(O)cc1	-3	-8	3	7	.
SMILES	MsrA act	ARFGAP1 inh	MsrA inhibitor	ASAP1 GAP inh	MsrA conf
O=c1oc2ccccc2c(NC(c2ccccc2)c2ccccc2)c1[N+](=O)[O-]	-14	-4	62*	7	56*
O=c1oc2ccccc2c2c1cnc1ccccc12	-2	2	16*	1	15*
CC(C)C[C@H]1CN([C@@H](Cc2ccccc2)CN2CCC[C@H]2CN2C(=O)C(=O)NC[C@@H]2Cc2ccc(O)cc2)C(=O)C(=O)N1CC1CCCCC1	-2	-3	1	0	.
Nc1ccc2nc(-c3ccc(Cl)cc3)[nH]c2c1	-1	5	2	7	.
CCCN(CC(=O)NC(=O)NCc1ccccc1)CC(=O)Nc1ccc(F)c(F)c1F	-4	-11	1	-2	.
CCCNC(=O)C1(C)CCCN(Cc2noc(-c3c(C)noc3C)n2)C1 (configuration not stated)	2	2	0	5	.
O=C(NCCC1=CCCCC1)c1ccc(=O)oc1	-18	3	6.9*	-10	7.1*
C(=N\Nc1ccc2nncn2n1)/c1ccco1	-6	1	3	-12	.
O=C(Nc1cccc(C(=O)O)c1)/C(=C\c1ccccc1)NC(=O)c1ccccc1	-5	4	3	-13	.
CCOC(=O)CSC1=NC(=O)/C(=C\c2ccc(OC(C)=O)cc2)S1	-3	2	5.4*	-7	2
O=C(N/N=C1\CCCc2ccccc21)c1cccc(Br)c1	-2	-9	0	-3	.
Nc1nc(=S)c2ncn(C3CCCC3)c2[nH]1	2	-15	5.0*	2	4
CC(C)C1S/C(=N/N=C/c2cccs2)NC1=O (configuration not stated)	-8	10	6.8*	11	4
COc1ccc(-c2cc(=O)oc3cc(OCC(=O)NCC4CCC(C(=O)O)CC4)ccc23)cc1 (configuration not stated)	4	9	4.9*	-5	3
CCCCCC(=O)NNC(=S)NC(=O)c1ccccc1[N+](=O)[O-]	-3	2	-1	6	.
CC(=O)c1ccc(-c2nc3ccccc3n2C)o1	-1	-5	6.7*	-6	2
NC(=O)c1cc(S(=O)(=O)N2CCN(c3ccc([N+](=O)[O-])cc3)CC2)cs1	-2	6	7.8*	9	4.8*
O=C(N/N=C\c1cn(-c2ccccc2)nc1-c1ccccc1)c1ccc(Br)o1	-11	4	6.4*	-12	2
CCN(C(=O)COC(=O)c1cc([N+](=O)[O-])ccc1N1CCOCC1)c1ccccc1	-1	-10	9.8*	-5	5.5*
C[C@@H]1CCCCO[C@H](CN(C)C)[C@H](C)CN([C@@H](C)CO)C(=O)c2cc(NC(=O)Nc3ccc(C(F)(F)F)cc3)ccc2O1	1	4	-2	5	.
CCC1S/C(=N/N=C/c2cccs2)NC1=O (configuration not stated)	-8	-2	6.2*	8	5.5*
CC(=O)OC(=C(OC(C)=O)c1ccccc1)c1ccccc1	-2	0	5.8*	2	6.0*
C(=C\c1ccco1)/c1nc2ccccc2[nH]1	-3	0	5.6*	3	4.9*
CCOc1cc(/C=C2/NC(=O)N(CC(=O)OC)C2=O)ccc1O	-5	-13	7.4*	-1	5.8*
O=S(=O)(Nc1nc2ccccc2nc1OCC(F)(F)F)c1cccs1	-2	6	4.9*	2	1
C#Cc1cccc(C(=O)NC2CCCN(C3Cc4ccccc4C3)C2)c1 (configuration not stated)	-6	-1	-1	-15	.
O=C(NNC(=S)Nc1cccc(C(F)(F)F)c1)c1ccncc1	-2	3	4.8*	1	1
Clc1cccc(Cc2c(-c3ccccc3)nc3c4ccccc4ccn23)c1	-3	-4	0	0	.
